# Published values collected from several papers.
# Protocols differ between the studies behind these lines.
# Effect on: cell growth or viability
SMILES,cell line,method,concentration,time,quantity,result
CC(=O)Nc1cccc(-n2c(=O)n(C3CC3)c(=O)c3c(Nc4ccc(I)cc4F)n(C)c(=O)c(C)c32)c1,SW-620,resazurin,6.25 nM,72 h,viability,38.8%
CC[C@@]1(O)C(=O)OCc2c1cc1n(c2=O)Cc2cc3ccccc3nc2-1,P388,MTT,,96 h,IC50,0.014 µM
CC/C(=C(\c1ccccc1)c1ccc(OCCN(C)C)cc1)c1ccccc1,CAPAN-1,ATP luminescence,,72 h,EC90,28.4 µM
COc1ccc2c(c1OC)C(=O)O[C@@H]2[C@H]1c2c(cc3c(c2OC)OCO3)CCN1C,FaDu,,,72 h,IC50,15.2 µM
COc1cc(Nc2nccc(-c3cnn4nc(OC)ccc34)n2)cc(C(F)(F)F)c1,SAOS-2,ATP luminescence,,,IC50,0.32 µM
COc1ccc(-c2c(-c3ccc(C#N)c(F)c3)nc(N3CCC(N)CC3)n(C)c2=O)cc1F,TF-1a,resazurin,,96 h,EC50,0.00787 µM
Cc1nc(NC(=O)N2CCC[C@H]2C(N)=O)sc1-c1ccnc(C(C)(C)C(F)(F)F)c1,HCC1954,,,5 days,EC50,1.13 µM
COc1cccc2c1C(=O)c1c(O)c3c(c(O)c1C2=O)C[C@@](O)(C(=O)CO)C[C@@H]3O[C@H]1C[C@H](N)[C@H](O)[C@H](C)O1,SUM159,MTT,,48 h,IC90,> 20 µM
CC(C)C[C@H](NC(=O)[C@H](Cc1ccccc1)NC(=O)c1cnccn1)B(O)O,J82,ATP luminescence,,,IC50,0.01 µM
O=C(O)c1ccc(CN2CCC(CN[C@@H]3C[C@H]3c3ccccc3)CC2)cc1,TF-1a,resazurin,,96 h,EC50,0.0764 µM
